Assay results taken from ChEMBL document CHEMBL4011617, “Ugi Reaction-Derived α-Acyl Aminocarboxamides Bind to Phosphatidylinositol 3-Kinase-Related Kinases, Inhibit HSF1-Dependent Heat Shock Response, and Induce Apoptosis in Multiple Myeloma Cells” (J Med Chem, 2017).
Active and inactive are the calls of the source. The rule behind the calls is not given here.

Legend:
INA-6 [1] = assay: Inhibition of heat shock response in human INA-6 cells assessed as reduction in HSF-1 mediated upregulation of the heat shock protein HSP72 at 50 uM preincubated for 4 hrs followed by HSP90 inhibitor and HSR inducer NVP-AUY922 addition measured after 4 hrs by Western blot method; type: functional, cell-based
In short: (§1)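 INA-6 myeloma cells pretreated with test compound for 4 h, then co-treated with the HSP90 inhibitor/HSR inducer NVP-AUY922 for a further 4 h. Cells harvested; HSP72, HSP27, HSF1 or phospho-HSF1 probed by Western blot with β-actin as loading control. DMSO-only cells were the negative control; NVP-AUY922-only cells were the positive control.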

INA-6 [2] = assay: Inhibition of heat shock response in human INA-6 cells assessed as reduction in HSF-1 mediated upregulation of the heat shock protein HSP72 at 50 uM preincubated for 4 hrs followed by HSP90 inhibitor and HSR inducer NVP-AUY922 addition measured after 4 hrs by ELISA; type: functional, cell-based
In short: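 HSP72 quantified by ELISA in the same protein lysates used for Western blots. INA-6 cells received compound for 4 h, then NVP-AUY922 co-treatment for 4 h more to stimulate HSF1. DMSO-only and NVP-AUY922-only cells served as negative and positive controls.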

INA-6 [3] = assay: Inhibition of heat shock response in human INA-6 cells assessed as reduction in HSF-1 mediated upregulation of the heat shock protein HSP27 at 50 uM preincubated for 4 hrs followed by HSP90 inhibitor and HSR inducer NVP-AUY922 addition measured after 4 hrs by Western blot method; type: functional, cell-based; in short: as §1
INA-6 [4] = assay: Inhibition of heat shock response in human INA-6 cells assessed as reduction in HSF-1 mediated upregulation of the heat shock protein HSP27 at 50 uM preincubated for 4 hrs followed by HSP90 inhibitor and HSR inducer NVP-AUY922 addition measured after 4 hrs by ELISA; type: functional, cell-based
INA-6 [5] = assay: Downregulation of NVP-AUY922-induced HSF-1 protein expression in human INA-6 cells at 50 uM preincubated for 4 hrs followed by NVP-AUY922 addition measured after 4 hrs by Western blot method; type: functional, cell-based; in short: as §1
[6] = molecular target: T1, Heat shock factor protein 1 (Homo sapiens) (UniProt Q00613); assay: Inhibition of NVP-AUY922-induced HSF-1 phosphorylation at S326 residue in human INA-6 cells at 50 uM preincubated for 4 hrs followed by NVP-AUY922 addition measured after 4 hrs by Western blot method; type: cell-based; in short: as §1
T1 sequence (whole entry): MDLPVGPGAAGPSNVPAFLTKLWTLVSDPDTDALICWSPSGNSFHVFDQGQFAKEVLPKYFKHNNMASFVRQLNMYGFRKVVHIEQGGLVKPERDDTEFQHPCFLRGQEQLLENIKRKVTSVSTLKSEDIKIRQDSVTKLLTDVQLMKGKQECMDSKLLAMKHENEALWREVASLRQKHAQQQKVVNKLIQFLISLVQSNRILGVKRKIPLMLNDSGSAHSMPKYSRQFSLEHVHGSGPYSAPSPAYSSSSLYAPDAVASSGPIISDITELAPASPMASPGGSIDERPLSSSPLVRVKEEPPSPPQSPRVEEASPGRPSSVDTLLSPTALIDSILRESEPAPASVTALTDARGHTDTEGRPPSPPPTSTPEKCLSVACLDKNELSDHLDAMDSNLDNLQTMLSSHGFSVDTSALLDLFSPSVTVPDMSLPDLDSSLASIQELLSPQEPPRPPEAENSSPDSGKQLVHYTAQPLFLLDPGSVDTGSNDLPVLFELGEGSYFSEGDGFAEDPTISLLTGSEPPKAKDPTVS

Compound | inhibition [6] | heat shock response inhibition (active/not active) (INA-6 [1]) | HSP72 upregulation inhibition (active/not active) (INA-6 [2]) | activity call (active/not active) for inhibition of HSP27 upregulation (INA-6 [3]) | heat shock response inhibition (active/not active) (INA-6 [4]) | Activity (INA-6 [5])
O=C(NCCN1CCOCC1)C(c1ccccc1Br)N(Cc1ccccc1)C(=O)/C=C/c1ccc(Cl)cc1Cl (racemic) | Active | Active | Active | Active | Active | Active
O=C(NCCN1CCOCC1)C(c1ccccc1)N(Cc1ccccc1)C(=O)/C=C/c1ccc(Cl)cc1Cl (racemic) | Active | Active | Active | Active | Active | Active
NCCOCCOCCNCCOc1ccc(C(C(=O)NCc2ccccc2)N(C(=O)CCc2ccc(O)cc2)C2CC2)cc1 (configuration not stated) | – | – | inactive | inactive | inactive | –
C=CC(=O)N(CCOCCO)C(C(=O)NC(C)(C)C)c1ccccc1Br (racemic) | – | inactive | inactive | inactive | – | –
C/C=C/C(=O)N(Cc1ccco1)C(C(=O)NC1CCCCC1)c1ccccc1Br (racemic) | – | inactive | inactive | inactive | – | –
CCCN(C(=O)/C=C/c1ccccc1)C(C(=O)NCCN1CCOCC1)c1ccccc1Br (racemic) | – | inactive | inactive | inactive | – | –
O=C(NCc1ccccc1)C(c1ccccc1Br)N(Cc1ccccc1)C(=O)/C=C/c1ccccc1 (racemic) | – | inactive | inactive | inactive | – | –

Second part, led by results:

inhibition [6] | Compound | heat shock response inhibition (active/not active) (INA-6 [1]) | HSP72 upregulation inhibition (active/not active) (INA-6 [2]) | activity call (active/not active) for inhibition of HSP27 upregulation (INA-6 [3]) | heat shock response inhibition (active/not active) (INA-6 [4]) | Activity (INA-6 [5])
Active | O=C(NCc1ccccc1)C(c1ccc(OCCBr)cc1)N(C(=O)CCc1ccccc1)C1CC1 (racemic) | Active | Active | Active | Active | Active
Active | CN(C(=O)/C=C/c1ccccc1)C(C(=O)NCc1ccccc1)c1ccccc1Br (racemic) | Active | Active | Active | Active | Active
Active | O=C(NCc1ccccc1)C(c1ccc(Br)cc1)N(C(=O)CCc1ccccc1)C1CC1 (racemic) | Active | Active | Active | Active | Active
Active | O=C(NCc1ccccc1)C(c1ccccc1)N(C(=O)/C=C/c1ccccc1)C1CC1 (racemic) | Active | Active | Active | Active | Active
Active | O=C(NCc1ccccc1)C(c1ccc(Br)cc1)N(C(=O)CCc1ccc(O)cc1)C1CC1 (racemic) | Active | Active | Active | Active | Active
